Results taken from ChEMBL document CHEMBL1759861, “Synthesis of 9-substituted derivatives of berberine as anti-HIV agents” (Eur J Med Chem, 2011).

Legend:
[1] = tested on: Human immunodeficiency virus 1; assay: Antiviral activity against 0.05 MOI Human immunodeficiency virus 1 NL4.3 infected in human CEM cells expressing green fluorescent protein assessed as p24 antigen production at 5 uM measured 7 days post infection by ELISA; assay type: functional; conditions: Human immunodeficiency virus 1, NL4.3, CCRF-CEM, 168 h
How it was run: (§1)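 CD4+ T-cell line CEM-GFP infected with HIV-1 NL4.3 at MOI 0.05, monitored by GFP under the microscope. Each sample tested at a single concentration, its highest noncytotoxic concentration, for up to 7 days post infection. Day-7 culture supernatant assayed for virus by p24 antigen capture ELISA; % inhibition of replication reported. AZT positive control.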

[2] = tested on: Human immunodeficiency virus 1; assay: Antiviral activity against 0.05 MOI Human immunodeficiency virus 1 NL4.3 infected in human CEM cells expressing green fluorescent protein assessed as p24 antigen production measured 7 days post infection by ELISA; assay type: functional, organism-based; conditions: Human immunodeficiency virus 1, NL4.3, CCRF-CEM, 168 h
How it was run: (§2)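 CEM-GFP cells infected with HIV-1 NL4.3 (MOI 0.05) and cultured with samples over a concentration range up to 7 days post infection. p24 antigen capture ELISA on day-7 supernatant. EC50 is the concentration giving 50% inhibition of infected cells. Therapeutic index is CC50 in uninfected cells (MTT, 48 h) divided by EC50.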

[3] = tested on: Human immunodeficiency virus 1; assay: Antiviral activity against 0.05 MOI Human immunodeficiency virus 1 NL4.3 infected in human CEM cells expressing green fluorescent protein assessed as p24 antigen production at 4.88 uM measured 7 days post infection by ELISA; assay type: functional; conditions: Human immunodeficiency virus 1, NL4.3, CCRF-CEM, 168 h; how it was run: as §1
[4] = tested on: Human immunodeficiency virus 1; assay: Antiviral activity against 0.05 MOI Human immunodeficiency virus 1 NL4.3 infected in human CEM cells expressing green fluorescent protein assessed as p24 antigen production at 9.77 uM measured 7 days post infection by ELISA; assay type: functional; conditions: Human immunodeficiency virus 1, NL4.3, CCRF-CEM, 168 h; how it was run: as §1
[5] = molecular target: Human immunodeficiency virus type 1 reverse transcriptase (Human immunodeficiency virus 1) (UniProt Q72547); assay: Inhibition of Human immunodeficiency virus 1 NL4.3 reverse transcriptase activity at 20 ug/ml
[6] = Cytotoxicity against human CEM cells expressing green fluorescent protein after 48 hrs by MTT assay; assay type: cell-based, CCRF-CEM
How it was run: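 Uninfected CEM-GFP cells seeded at 2×10^4 cells/well with samples at several concentrations, untreated and vehicle-treated controls, 48 h. MTT reagent (5 mg/ml stock) added, formazan solubilised, absorbance read at 540 nm. CC50 is the concentration giving 50% cytotoxicity.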

[7] = Therapeutic index, ratio of CC50 for human CEM cells expressing green fluorescent protein to EC50 for Human immunodeficiency virus 1 NL4.3; assay type: cell-based, CCRF-CEM; conditions: read-out: TI; how it was run: as §2
[8] = tested on: Human immunodeficiency virus 1; assay: Antiviral activity against 0.05 MOI Human immunodeficiency virus 1 NL4.3 infected in human CEM cells expressing green fluorescent protein assessed as p24 antigen production at 0.29 uM measured 7 days post infection by ELISA; assay type: functional; conditions: Human immunodeficiency virus 1, NL4.3, CCRF-CEM, 168 h; how it was run: as §1
[9] = tested on: Human immunodeficiency virus 1; assay: Antiviral activity against 0.05 MOI Human immunodeficiency virus 1 NL4.3 infected in human CEM cells expressing green fluorescent protein assessed as p24 antigen production at 1.05 uM measured 7 days post infection by ELISA; assay type: functional; conditions: Human immunodeficiency virus 1, NL4.3, CCRF-CEM, 168 h; how it was run: as §1
[10] = tested on: Human immunodeficiency virus 1; assay: Antiviral activity against 0.05 MOI Human immunodeficiency virus 1 NL4.3 infected in human CEM cells expressing green fluorescent protein assessed as p24 antigen production at 4.32 uM measured 7 days post infection by ELISA; assay type: functional; conditions: Human immunodeficiency virus 1, NL4.3, CCRF-CEM, 168 h; how it was run: as §1
[11] = tested on: Human immunodeficiency virus 1; assay: Antiviral activity against 0.05 MOI Human immunodeficiency virus 1 NL4.3 infected in human CEM cells expressing green fluorescent protein assessed as p24 antigen production at 18.03 uM measured 7 days post infection by ELISA; assay type: functional; conditions: Human immunodeficiency virus 1, NL4.3, CCRF-CEM, 168 h; how it was run: as §1
[12] = molecular target: Human immunodeficiency virus type 1 reverse transcriptase (Human immunodeficiency virus 1) (UniProt Q72547); assay: Inhibition of Human immunodeficiency virus 1 NL4.3 reverse transcriptase activity at 200 ug/ml
How it was run: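 HIV-1 RT inhibition measured with a colorimetric reverse transcriptase assay kit, following the manufacturer's protocol; nevirapine served as the positive control.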

[13] = tested on: Human immunodeficiency virus 1; assay: Antiviral activity against 0.05 MOI Human immunodeficiency virus 1 NL4.3 infected in human CEM cells expressing green fluorescent protein assessed as p24 antigen production at 4.69 uM measured 7 days post infection by ELISA; assay type: functional; conditions: Human immunodeficiency virus 1, NL4.3, CCRF-CEM, 168 h; how it was run: as §1
[14] = tested on: Human immunodeficiency virus 1; assay: Antiviral activity against 0.05 MOI Human immunodeficiency virus 1 NL4.3 infected in human CEM cells expressing green fluorescent protein assessed as p24 antigen production at 15.52 uM measured 7 days post infection by ELISA; assay type: functional; conditions: Human immunodeficiency virus 1, NL4.3, CCRF-CEM, 168 h; how it was run: as §1
[15] = tested on: Human immunodeficiency virus 1; assay: Antiviral activity against 0.05 MOI Human immunodeficiency virus 1 NL4.3 infected in human CEM cells expressing green fluorescent protein assessed as p24 antigen production at 21.65 uM measured 7 days post infection by ELISA; assay type: functional; conditions: Human immunodeficiency virus 1, NL4.3, CCRF-CEM, 168 h; how it was run: as §1
[16] = tested on: Human immunodeficiency virus 1; assay: Antiviral activity against 0.05 MOI Human immunodeficiency virus 1 NL4.3 infected in human CEM cells expressing green fluorescent protein assessed as p24 antigen production at 5.30 uM measured 7 days post infection by ELISA; assay type: functional; conditions: Human immunodeficiency virus 1, NL4.3, CCRF-CEM, 168 h; how it was run: as §1
[17] = tested on: Human immunodeficiency virus 1; assay: Antiviral activity against 0.05 MOI Human immunodeficiency virus 1 NL4.3 infected in human CEM cells expressing green fluorescent protein assessed as p24 antigen production at 2.24 uM measured 7 days post infection by ELISA; assay type: functional; conditions: Human immunodeficiency virus 1, NL4.3, CCRF-CEM, 168 h; how it was run: as §1
[18] = tested on: Human immunodeficiency virus 1; assay: Antiviral activity against 0.05 MOI Human immunodeficiency virus 1 NL4.3 infected in human CEM cells expressing green fluorescent protein assessed as p24 antigen production at 1.03 uM measured 7 days post infection by ELISA; assay type: functional; conditions: Human immunodeficiency virus 1, NL4.3, CCRF-CEM, 168 h; how it was run: as §1
[19] = tested on: Human immunodeficiency virus 1; assay: Antiviral activity against 0.05 MOI Human immunodeficiency virus 1 NL4.3 infected in human CEM cells expressing green fluorescent protein assessed as p24 antigen production at 1.95 uM measured 7 days post infection by ELISA; assay type: functional; conditions: Human immunodeficiency virus 1, NL4.3, CCRF-CEM, 168 h; how it was run: as §1
[20] = tested on: Human immunodeficiency virus 1; assay: Antiviral activity against 0.05 MOI Human immunodeficiency virus 1 NL4.3 infected in human CEM cells expressing green fluorescent protein assessed as p24 antigen production at 0.02 uM measured 7 days post infection by ELISA; assay type: functional; conditions: Human immunodeficiency virus 1, NL4.3, CCRF-CEM, 168 h; how it was run: as §1
[21] = tested on: Human immunodeficiency virus 1; assay: Antiviral activity against 0.05 MOI Human immunodeficiency virus 1 NL4.3 infected in human CEM cells expressing green fluorescent protein assessed as p24 antigen production at 5.31 uM measured 7 days post infection by ELISA; assay type: functional; conditions: Human immunodeficiency virus 1, NL4.3, CCRF-CEM, 168 h; how it was run: as §1
[22] = tested on: Human immunodeficiency virus 1; assay: Antiviral activity against 0.05 MOI Human immunodeficiency virus 1 NL4.3 infected in human CEM cells expressing green fluorescent protein assessed as p24 antigen production at 4.62 uM measured 7 days post infection by ELISA; assay type: functional; conditions: Human immunodeficiency virus 1, NL4.3, CCRF-CEM, 168 h; how it was run: as §1
[23] = tested on: Human immunodeficiency virus 1; assay: Antiviral activity against 0.05 MOI Human immunodeficiency virus 1 NL4.3 infected in human CEM cells expressing green fluorescent protein assessed as p24 antigen production at 2.10 uM measured 7 days post infection by ELISA; assay type: functional; conditions: Human immunodeficiency virus 1, NL4.3, CCRF-CEM, 168 h; how it was run: as §1

## Cc1cn([C@H]2C[C@H](N=[N+]=[N-])[C@@H](CO)O2)c(=O)[nH]c1=O [ZIDOVUDINE]
[1]
  inhibition at 5 µM: 89.8%
[2]
  EC50: 1.05 µM

## COc1ccc2cc3[n+](cc2c1OC(=O)c1ccc(F)c(C(F)(F)F)c1)CCc1cc2c(cc1-3)OCO2
[3]
  inhibition at 4.88 µM: 0%

## COc1ccc2cc3[n+](cc2c1OC(=O)c1ccc(C(F)(F)F)cc1F)CCc1cc2c(cc1-3)OCO2
[4]
  inhibition at 9.77 µM: 23.4%

## COc1ccc2cc3[n+](cc2c1OC)CCc1cc2c(cc1-3)OCO2 [BERBERINE CHLORIDE]
[5]
  inhibition: 94%
[6]
  CC50 at 48 h: 2.09 µM
[7]
  selectivity ratio: 16.1
[8]
  inhibition at 0.29 µM: 66%
[2]
  EC50: 0.13 µM

## COc1ccc2cc3[n+](cc2c1OC(=O)c1cccc2ccccc12)CCc1cc2c(cc1-3)OCO2
[9]
  inhibition at 1.05 µM: 0%

## COc1ccc2cc3[n+](cc2c1OC(=O)c1ccc(F)cc1F)CCc1cc2c(cc1-3)OCO2
[5]
  inhibition: 99%
[6]
  CC50 at 48 h: 57.1 µM
[7]
  selectivity ratio: 60.1
[10]
  inhibition at 4.32 µM: 71.7%
[2]
  EC50: 0.95 µM

## COc1ccc2cc3[n+](cc2c1OC(=O)c1ccco1)CCc1cc2c(cc1-3)OCO2
[11]
  inhibition at 18.03 µM: 22.6%

## COc1cc2c(cc1OC)[C@@H]1Cc3ccc(OC)c(OC)c3CN1CC2
[12]
  inhibition: 25%

## COc1ccc2cc3[n+](cc2c1OC(=O)c1ccccc1)CCc1cc2c(cc1-3)OCO2
[13]
  inhibition at 4.69 µM: 37.2%

## COc1ccc2cc3[n+](cc2c1O)CCc1cc2c(cc1-3)OCO2 [BERBERRUBINE CHLORIDE]
[5]
  inhibition: 99%
[6]
  CC50 at 48 h: 169 µM
[7]
  selectivity ratio: 60.4
[14]
  inhibition at 15.52 µM: 77%
[2]
  EC50: 2.8 µM

## COc1ccc2cc3[n+](cc2c1OC(=O)c1ccc(F)cc1C(F)(F)F)CCc1cc2c(cc1-3)OCO2
[3]
  inhibition at 4.88 µM: 0%

## COc1ccc2cc3[n+](cc2c1OC(=O)c1ccc(F)c(F)c1)CCc1cc2c(cc1-3)OCO2
[15]
  inhibition at 21.65 µM: 0%

## COc1ccc2cc3[n+](cc2c1OC(=O)c1ccc(SC)cc1)CCc1cc2c(cc1-3)OCO2
[16]
  inhibition at 5.3 µM: 0%

## COc1ccc2cc3[n+](cc2c1OC(=O)Cc1cccs1)CCc1cc2c(cc1-3)OCO2
[17]
  inhibition at 2.24 µM: 0%

## COc1ccc2cc3[n+](cc2c1OC(=O)C12CC4CC(CC(C4)C1)C2)CCc1cc2c(cc1-3)OCO2
[18]
  inhibition at 1.03 µM: 64.2%

## COc1ccc2cc3[n+](cc2c1OC(=O)c1c(F)cccc1C(F)(F)F)CCc1cc2c(cc1-3)OCO2
[19]
  inhibition at 1.95 µM: 0%

## COc1ccc(C(=O)Oc2c(OC)ccc3cc4[n+](cc23)CCc2cc3c(cc2-4)OCO3)cc1
[20]
  inhibition at 0.02 µM: 44.3%

## COc1ccc2cc3[n+](cc2c1OC(=O)c1ccc2c(c1)OCO2)CCc1cc2c(cc1-3)OCO2
[21]
  inhibition at 5.31 µM: 45.6%

## COc1ccc2cc3[n+](cc2c1OC(=O)c1cccs1)CCc1cc2c(cc1-3)OCO2
[5]
  inhibition: 99%
[6]
  CC50 at 48 h: 91.9 µM
[7]
  selectivity ratio: 50.5
[22]
  inhibition at 4.62 µM: 73.1%
[2]
  EC50: 1.82 µM

## COc1ccc2cc3[n+](cc2c1OC(=O)c1ccc2ccccc2c1)CCc1cc2c(cc1-3)OCO2
[23]
  inhibition at 2.1 µM: 58.8%
